Experimental data published in ChEMBL document CHEMBL1127023, “Nonpeptide angiotensin II receptor antagonists. Synthesis and biological activity of benzimidazoles” (J Med Chem, 1993).

How the values were obtained:
[1] = In vitro for inhibition of specific binding of [125I]-angiotensin II (0.2 nM) to bovine adrenal cortex
[2] = molecular target: Angiotensin II receptor (Rattus norvegicus) (UniProt P29089+P25095+P35351); assay: In vivo inhibition of angiotensin II (0.1 ug/kg) induced increase in blood pressure in conscious male rat at 3 mg/kg for 3h/7h.; format: functional, organism-based; design: dose 3 mg/kg
In short: (§1)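 Conscious male Jcl:Sprague-Dawley rats (300–400 g), femoral artery and vein cannulated under pentobarbital the day before. AII 100 ng/kg iv was given twice as control. Compound was dosed orally as a gum arabic suspension, then AII challenges were repeated. Pressor-response inhibition was read at 3 and 7 h after dosing, from duplicate experiments.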

[3] = test system: Rattus norvegicus; assay: In vivo for inhibition of the Angiotensin II (0.1 ug/kg) induced increase in blood pressure in conscious male rat at 10 mg/kg for 0.5h/1h; format: functional
[4] = test system: Rattus norvegicus; assay: In vivo for inhibition of the Angiotensin II (0.1 ug/kg) induced increase in blood pressure in conscious male rat at 30 mg/kg for 3h/7h; format: functional
In short: as §1

[5] = test system: Rattus norvegicus; assay: In vivo inhibition of angiotensin II (0.1 ug/kg)-induced increase in blood pressure in conscious male rat at 10 mg/kg for 3h/7h; format: functional
In short: as §1

[6] = In vitro for inhibition of specific binding of [125I]-angiotensin II (0.02 nM) to bovine adrenal cortex; format: tissue-based, Bos taurus
[7] = test system: Rattus norvegicus; assay: In vivo for inhibition of the Angiotensin II (0.1 ug/kg) induced increase in blood pressure in conscious male rat at 100 mg/kg for 3h/7h; format: functional
In short: as §1

[8] = test system: Rattus norvegicus; assay: In vivo inhibition of angiotensin II (0.1 ug/kg) induced increase in blood pressure in conscious male rat at 10 mg/kg for 3h/7h; format: functional
In short: as §1

Row | Compound | IC50 [1] [nM] | inhibition [2] [%] | inhibition in vivo at 30 mg/kg [4] [%] | further results
1 | CCCCc1nc2cccc(CC(=O)O)c2n1Cc1ccc(-c2ccccc2-c2nn[nH]n2)cc1 | 2600 |  |  | 
2 | CCCCc1nc2cccc(C(=O)O)c2n1Cc1ccc(-c2ccccc2-c2nnnn2C)cc1 | 3400 | 77 |  | 
3 | CCCCc1nc2ccc(Cl)cc2n1Cc1ccc(-c2ccccc2-c2nn[nH]n2)cc1 | 3100 |  | 18 | inhibition in vivo at 10 mg/kg [3]: 23%
4 | CCCCc1nc2ccccc2n1Cc1ccc(-c2ccccc2-c2nn[nH]n2)cc1 | 900 |  | 18 | inhibition in vivo at 10 mg/kg [5]: 13%; inhibition in vivo at 10 mg/kg [3]: 52%
5 | CCCCc1nc2ccc(C)c(C(=O)OCC)c2n1Cc1ccc(-c2ccccc2-c2nn[nH]n2)cc1 |  | 13 | 100 | IC50 [6]: 910 nM
6 | CCCCc1nc2ccc(OC)cc2n1Cc1ccc(-c2ccccc2-c2nn[nH]n2)cc1 | 1100 |  |  | inhibition in vivo at 100 mg/kg [7]: 5%; inhibition in vivo at 10 mg/kg [3]: 77%
7 | CCCCc1nc2cc(C)cc(C(=O)OC)c2n1Cc1ccc(-c2ccccc2-c2nn[nH]n2)cc1 | 870 | 41 |  | 
8 | CCCCc1nc2cccc(CO)c2n1Cc1ccc(-c2ccccc2-c2nn[nH]n2)cc1 | 450 | 16 | 41 | 
9 | CCCCc1nc2ccccc2n1Cc1ccc(-c2ccccc2C(=O)O)cc1 | 1100 |  |  | inhibition in vivo at 100 mg/kg [7]: 45%; inhibition in vivo at 10 mg/kg [3]: 20%
10 | CCCCc1nc2cc(C(=O)OC)ccc2n1Cc1ccc(-c2ccccc2-c2nn[nH]n2)cc1 | 740 |  |  | inhibition in vivo at 100 mg/kg [7]: -13%
11 | CCCCc1nc2cccc(CN(C)C)c2n1Cc1ccc(-c2ccccc2-c2nn[nH]n2)cc1 | 2400 | 12 |  | 
12 | CCCCc1nc2cccc(O)c2n1Cc1ccc(-c2ccccc2-c2nn[nH]n2)cc1 | 1100 | 2 | 56 | 
13 | CCCCc1nc2cccc(C(=O)OC)c2n1Cc1ccc(-c2ccccc2-c2nn[nH]n2)cc1 | 320 | 78 |  | 
14 | CCCCc1nc2ccc(C(=O)OC)cc2n1Cc1ccc(-c2ccccc2-c2nn[nH]n2)cc1 | 440 |  | 0 | 
15 | CCCCc1nc2cc(C(=O)O)ccc2n1Cc1ccc(-c2ccccc2-c2nn[nH]n2)cc1 | 5500 | 7 |  | 
16 | CCCCOC(=O)c1cccc2nc(CCCC)n(Cc3ccc(-c4ccccc4-c4nn[nH]n4)cc3)c12 | 1200 | 9 | 78 | 
17 | CCCCc1nc2cccc(CC(=O)OCC)c2n1Cc1ccc(-c2ccccc2-c2nn[nH]n2)cc1 | 250 | 24 | 82 | 

Row | Compound | IC50 [1] [nM] | inhibition [2] [%] | inhibition in vivo at 30 mg/kg [4] [%] | further results
18 | CCCCc1nc2cc(OC)ccc2n1Cc1ccc(-c2ccccc2-c2nn[nH]n2)cc1 | 910 |  |  | inhibition in vivo at 100 mg/kg [7]: 84%; inhibition in vivo at 10 mg/kg [3]: 60%
19 | CCCCc1nc2cccc(COC)c2n1Cc1ccc(-c2ccccc2-c2nn[nH]n2)cc1 | 600 | 54 |  | 
20 | CCCCc1nc2cc(Cl)cc(C(=O)O)c2n1Cc1ccc(-c2ccccc2-c2nn[nH]n2)cc1 |  | 23 |  | 
21 | CCCCc1nc2c(C(N)=O)cccc2n1Cc1ccc(-c2ccccc2-c2nn[nH]n2)cc1 |  |  | 28 | 
22 | CCCCc1nc2cccc(C(=O)NC(C)C)c2n1Cc1ccc(-c2ccccc2-c2nn[nH]n2)cc1 | 540 |  |  | 
23 | CCCCc1nc2cccc(C(=O)O)c2n1Cc1ccc(-c2ccccc2C(=O)O)cc1 | 660 | 2 | 46 | 
24 | CCCCc1nc2c(C(=O)OC)cccc2n1Cc1ccc(-c2ccccc2-c2nn[nH]n2)cc1 | 7200 |  | 9 | 
25 | CCCCc1nc2cccc(OC)c2n1Cc1ccc(-c2ccccc2-c2nn[nH]n2)cc1 | 2800 | -6 |  | 
26 | CCCCc1nc2cc(Cl)ccc2n1Cc1ccc(-c2ccccc2-c2nn[nH]n2)cc1 | 1500 |  | -8 | inhibition in vivo at 10 mg/kg [3]: 45%
27 | CCCCc1nc2cccc(C(=O)OCC)c2n1Cc1ccc(-c2ccccc2-c2nn[nH]n2)cc1 | 1400 | 51 |  | 
28 | CCCCc1nc2cc(C)cc(C(=O)O)c2n1Cc1ccc(-c2ccccc2-c2nn[nH]n2)cc1 | 1300 | 80 |  | 
29 | CCCCc1nc2ccc(C)c(C(=O)O)c2n1Cc1ccc(-c2ccccc2-c2nn[nH]n2)cc1 | 340 | 40 |  | 
30 | CCCCc1nc2cc(Cl)cc(C(=O)OC)c2n1Cc1ccc(-c2ccccc2-c2nn[nH]n2)cc1 | 440 | 57 |  | 
31 | CCCCc1nc2c(C(=O)O)cccc2n1Cc1ccc(-c2ccccc2-c2nn[nH]n2)cc1 | > 10000 |  |  | inhibition in vivo at 10 mg/kg [8]: 19%
32 | CCCCc1nc2ccc(C(=O)O)cc2n1Cc1ccc(-c2ccccc2-c2nn[nH]n2)cc1 | 9000 |  | 9 | 
33 | CCCCc1nc2cccc(C(=O)O)c2n1Cc1ccc(-c2ccccc2-c2nn[nH]n2)cc1 | 550 | 91 |  | 
34 | CCCCc1nc2cccc(C)c2n1Cc1ccc(-c2ccccc2-c2nn[nH]n2)cc1 | 330 | 8 |  | 
